This note sets out measurements from ChEMBL document CHEMBL1150797 (Antimicrob Agents Chemother, 2007).

Series [1] deals with Homo sapiens. The series is described as follows: Tmax in tuberculosis patient at 600 mg, po. The class given is ADME, organism-based. Conditions: in vivo.
Series [2] is described as follows: clinical. As to conditions: human, plasma, po, 600 mg.
Series [3] is described as follows: clinical. Conditions: human, plasma, po, 450 mg.
Series [4] is described as follows: Tmax in tuberculosis patient at 450 mg, po. Conditions: human, in vivo. The format is ADME, organism-based.
Series [5] in a line: Apparent volume of distribution in tuberculosis patient at 600 mg, po. The format is ADME, organism-based. As to conditions: human, in vivo, read-out: Vc/F.
A short description of series [6]: Cmax in human tuberculosis patient at 600 mg, po. Conditions: in vivo.
Series [7] can be described thus: Apparent volume of distribution in tuberculosis patient at 450 mg, po. The class given is ADME, organism-based. Conditions: human, in vivo, read-out: Vc/F.
In series [8] the test system is Homo sapiens. As to the kind of experiment: Tmax in tuberculosis patient assessed as desacetylrifampin level at 450 mg, po. The class given is ADME, organism-based. Conditions: in vivo.
The nature of series [9]: Apparent clearance in tuberculosis patient at 600 mg, po. The format is ADME, organism-based. As to conditions: human, in vivo.
In series [10] the test system is Homo sapiens. The series is described as follows: Tmax in tuberculosis patient assessed as desacetylrifampin level at 600 mg, po. As to conditions: in vivo. The format is ADME, organism-based.
A short description of series [11]: Apparent clearance in tuberculosis patient at 450 mg, po. The format is ADME, organism-based. Conditions: human, in vivo.
Series [12] relates to Homo sapiens. As to the kind of experiment: Cmax in tuberculosis patient at 750 mg, po coadministered with 450 mg, po rifampin. The format is ADME, organism-based. On the set-up: dose 750 mg, route oral. Conditions: in vivo. Summed up:
(§1)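 Plasma was sampled predose and at 1–12 h (nine points). Assay: spiked with internal standard, chloroform extraction, derivatization, HPLC-UV at 215 nm, LLOQ 0.05 mg/liter. Noncompartmental analysis: Cmax and Tmax observed, t1/2 = 0.693/β, AUC0-24 by linear-log trapezoid.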

Series [13] in a line: Tmax in tuberculosis patient at 750 mg, po coadministered with 600 mg, po rifampin. The format is ADME, organism-based. Conditions: human, in vivo. The procedure, abridged:
as §1

Series [14] in a line: Half life in tuberculosis patient at 750 mg, po coadministered with 600 mg, po rifampin. The class given is ADME, organism-based. As to conditions: human, in vivo. The procedure, abridged: as §1
Series [15] can be described thus: Half life in tuberculosis patient at 750 mg, po coadministered with 450 mg, po rifampin. The class given is ADME, organism-based. Conditions: human, in vivo. The procedure, abridged: as §1
Series [16] can be described thus: AUC (0 to 24 hrs) in tuberculosis patient at 750 mg, po coadministered with 600 mg, po rifampin. On the set-up: time < 24 hr, dose 750 mg, route oral. As to conditions: human, plasma. The format is ADME, organism-based. Summed up: as §1
The nature of series [17]: Tmax in tuberculosis patient at 750 mg, po coadministered with 450 mg, po rifampin. The class given is ADME, organism-based. Conditions: human, in vivo. The procedure, abridged:
as §1

The test system of series [18] is Homo sapiens. The series is described as follows: Cmax in tuberculosis patient at 750 mg, po coadministered with 600 mg, po rifampin. As to conditions: in vivo. On the set-up: dose 750 mg, route oral. The format is ADME, organism-based. Summed up:
as §1

The nature of series [19]: AUC (0 to 24 hrs) in tuberculosis patient at 750 mg, po coadministered with 450 mg, po rifampin. The format is ADME, organism-based. On the set-up: dose 750 mg, time < 24 hr, route oral. Conditions: human, plasma. The procedure, abridged: as §1
A short description of series [20]: Cmax in tuberculosis patient at 1500 mg, po coadministered with 450 mg, po rifampin. On the set-up: dose 1500 mg, route oral. Conditions: human, in vivo. The format is ADME, organism-based. The procedure, abridged: (§2)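 Venous plasma was drawn predose and at 1, 1.5, 2, 2.5, 3, 4, 6 and 12 h. Assay: solid-phase extraction, HPLC-UV at 266 nm, LLOQ 0.1 mg/liter. Cmax and Tmax were observed values; noncompartmental analysis gave t1/2 as 0.693/β and AUC0-24 by linear-log trapezoid with C24 extrapolated.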

A short description of series [21]: Half life in tuberculosis patient at 1500 mg, po coadministered with 450 mg, po rifampin. As to conditions: human, in vivo. The format is ADME, organism-based. Summed up: as §2
Series [22] in a line: AUC (0 to 24 hrs) in tuberculosis patient at 1500 mg, po coadministered with 600 mg, po rifampin. As to conditions: human, plasma. The class given is ADME, organism-based. On the set-up: dose 1500 mg, time < 24 hr, route oral. Summed up: as §2
A short description of series [23]: Half life in tuberculosis patient at 1500 mg, po coadministered with 600 mg, po rifampin. The format is ADME, organism-based. As to conditions: human, in vivo. The procedure, abridged: as §2
The nature of series [24]: Tmax in tuberculosis patient at 1500 mg, po coadministered with 600 mg, po rifampin. The format is ADME, organism-based. Conditions: human, in vivo. The procedure, abridged:
as §2

Series [25] is described as follows: AUC (0 to 24 hrs) in tuberculosis patient at 1500 mg, po coadministered with 450 mg, po rifampin. The class given is ADME, organism-based. On the set-up: time < 24 hr, dose 1500 mg, route oral. Conditions: human, plasma. The procedure, abridged:
as §2

A short description of series [26]: Cmax in tuberculosis patient at 1500 mg, po coadministered with 600 mg, po rifampin. The format is ADME, organism-based. On the set-up: dose 1500 mg, route oral. As to conditions: human, in vivo. The procedure, abridged:
as §2

Series [27] is described as follows: Tmax in tuberculosis patient at 1500 mg, po coadministered with 450 mg, po rifampin. The format is ADME, organism-based. As to conditions: human, in vivo. Summed up:
as §2

Molecules are shown by their SMILES.

As usually defined, the Tmax is the time from dosing to the highest level. What is called AUC(0-t) is exposure summed from dosing to a finite time, without extrapolation to infinity. As usually defined, the CL/F is clearance divided by bioavailability, as obtained after extravascular dosing. Regarding `CO[C@H]1/C=C/O[C@@]2(C)Oc3c(C)c(O)c4c(O)c(c(/C=N/N5CCN(C)CC5)c(O)c4c3C2=O)NC(=O)/C(C)=C\C=C\[C@H](C)[C@H](O)[C@@H](C)[C@@H](O)[C@@H](C)[C@H](OC(C)=O)[C@@H]1C` [RIFAMPIN], the Tmax in series [1] was 1 h; in series [4], 2 h; in series [8], 4 h; in [10], 4 h. For the same compound, the AUC(0-t) at 24 h amounted to 79700 ng·h/mL in series [2] and 48500 ng·h/mL in series [3]. The Vd/F in [5] was determined as 23.3 L; in [7], 25.3 L. Further, the Cmax in series [6] was found to be 15600 ng/mL. For the same compound, the apparent clearance CL/F in [9] is 125 mL/min; in series [11] it was 153 mL/min.
Broadly, the half-life is how long it takes for the measured level to halve. With `CC[C@@H](CO)NCCN[C@@H](CC)CO` [ETHAMBUTOL], the Cmax came out at 2.4 h in [12] and 2.3 h in series [18]. Besides, the Tmax in series [13] and in [17] was 2.5 h each time. Also, the half-life in [14] was 4.6 h; in series [15] it was 4.2 h. Also, the AUC(0-t) at 24 h turned out to be 14700 ng·h/mL in series [16] and 14400 ng·h/mL in series [19].
For `NC(=O)c1cnccn1` [PYRAZINAMIDE], the values for the Cmax in series [20] and in [26] were 43800 ng/mL and 46000 ng/mL, respectively. In addition, the results for the half-life in [21] and in series [23] were 6.6 h and 6.9 h, respectively. Also, the area under the curve AUC(0-t) at 24 h in [22] is 514000 ng·h/mL; in series [25], 473000 ng·h/mL. The Tmax in series [24] worked out at 2.5 h; in [27], 2.75 h.
